Only some compounds are listed: those with a hit (about 1.9% of all), similar ones and a draw of the others.
ABHD5-PLIN5 inh: ABHD5-PLIN5 interaction inhibitors, primary screen, cell lysate, split luciferase complementation, luminescence; Perilipin-5 (Homo sapiens) + 1-acylglycerol-3-phosphate O-acyltransferase ABHD5 (Homo …; Split G. princeps luciferase complementation, 4 h; inhibition, % at 4 µM; hit rate 0.78% among 360,000; AID 602281, 2012;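 active = inhibition above the mean inhibition across every tested compound plus 3 SD, cut at about 22% in these data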
Rin1-Abl PPI inh: inhibitors of Rin1-Abl protein binding, primary screen, biochemical, TR-FRET. inhibition, % at 7.35 µM. Tyrosine-protein kinase ABL1 (Homo sapiens) + Ras and Rab interactor 1 (Homo sapiens), …. AID 588664, 2011. hit rate 0.4% among 360,000; in the data active = inhibition above about 5%, passing the limit was not always enough
Target sequence (P00519 whole entry, looked up): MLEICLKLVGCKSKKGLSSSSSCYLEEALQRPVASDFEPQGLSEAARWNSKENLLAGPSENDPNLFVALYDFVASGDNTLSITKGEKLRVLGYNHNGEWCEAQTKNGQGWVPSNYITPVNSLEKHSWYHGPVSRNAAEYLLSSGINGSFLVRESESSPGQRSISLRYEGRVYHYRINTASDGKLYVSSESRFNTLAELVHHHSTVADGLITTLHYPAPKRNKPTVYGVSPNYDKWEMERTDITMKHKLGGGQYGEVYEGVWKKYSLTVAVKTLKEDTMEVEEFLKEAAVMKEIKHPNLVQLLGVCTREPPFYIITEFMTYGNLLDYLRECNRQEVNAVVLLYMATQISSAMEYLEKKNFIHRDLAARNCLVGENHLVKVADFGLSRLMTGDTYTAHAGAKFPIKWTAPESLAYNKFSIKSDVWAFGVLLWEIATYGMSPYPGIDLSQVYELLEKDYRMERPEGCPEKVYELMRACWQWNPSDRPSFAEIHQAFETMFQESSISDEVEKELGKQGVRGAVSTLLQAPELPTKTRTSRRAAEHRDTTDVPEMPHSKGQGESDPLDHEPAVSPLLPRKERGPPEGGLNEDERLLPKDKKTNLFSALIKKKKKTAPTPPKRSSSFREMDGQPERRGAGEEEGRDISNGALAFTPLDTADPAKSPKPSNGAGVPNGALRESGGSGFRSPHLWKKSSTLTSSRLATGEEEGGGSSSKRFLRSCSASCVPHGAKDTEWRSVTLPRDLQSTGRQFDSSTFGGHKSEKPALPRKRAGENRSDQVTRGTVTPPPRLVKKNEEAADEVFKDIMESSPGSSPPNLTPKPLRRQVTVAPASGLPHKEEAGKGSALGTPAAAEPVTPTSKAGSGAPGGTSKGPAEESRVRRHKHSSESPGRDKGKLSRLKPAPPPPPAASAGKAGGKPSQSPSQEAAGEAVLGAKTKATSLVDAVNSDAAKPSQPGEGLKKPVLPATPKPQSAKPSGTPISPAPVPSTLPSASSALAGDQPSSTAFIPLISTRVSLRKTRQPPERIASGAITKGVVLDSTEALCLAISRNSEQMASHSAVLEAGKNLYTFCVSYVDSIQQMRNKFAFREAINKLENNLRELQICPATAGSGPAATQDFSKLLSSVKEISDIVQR
Target sequence (Q13671 whole entry, looked up): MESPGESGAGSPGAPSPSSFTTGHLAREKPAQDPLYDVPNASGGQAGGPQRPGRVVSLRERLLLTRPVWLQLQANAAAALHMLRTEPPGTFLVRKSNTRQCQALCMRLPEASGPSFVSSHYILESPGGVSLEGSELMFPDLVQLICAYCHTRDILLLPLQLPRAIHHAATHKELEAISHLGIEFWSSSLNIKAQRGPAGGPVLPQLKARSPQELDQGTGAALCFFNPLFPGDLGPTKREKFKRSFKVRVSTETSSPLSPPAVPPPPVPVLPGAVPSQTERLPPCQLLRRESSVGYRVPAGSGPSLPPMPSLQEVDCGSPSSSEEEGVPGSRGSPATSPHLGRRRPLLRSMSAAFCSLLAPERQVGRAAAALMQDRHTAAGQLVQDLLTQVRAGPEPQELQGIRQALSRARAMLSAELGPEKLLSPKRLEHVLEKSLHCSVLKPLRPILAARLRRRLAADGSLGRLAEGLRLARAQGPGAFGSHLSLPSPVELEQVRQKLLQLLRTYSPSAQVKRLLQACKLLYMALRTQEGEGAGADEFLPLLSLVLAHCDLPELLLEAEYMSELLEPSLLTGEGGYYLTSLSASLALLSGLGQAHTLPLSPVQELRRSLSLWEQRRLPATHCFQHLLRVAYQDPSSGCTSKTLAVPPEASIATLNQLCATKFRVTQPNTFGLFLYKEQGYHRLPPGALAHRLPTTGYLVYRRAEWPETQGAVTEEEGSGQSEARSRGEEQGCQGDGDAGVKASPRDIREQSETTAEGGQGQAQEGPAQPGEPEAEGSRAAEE
Rpn11 block: Rpn11 (PSMD14) deubiquitinase inhibitors, primary screen, biochemical, fluorescence polarization, uHTS; human 26S proteasome, Ub4-pepOG fluorescence polarization; 20S core pre-blocked with epoxomicin; inhibition, % at 20 µM; AID 588493, 2011; hit rate 0.59% among 360,000; 26S proteasome non-ATPase regulatory subunit 14 (Homo sapiens), O00487;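 active = inhibition at 20 µM, scaled to each plate's controls, above about 33%, limit read from the data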
NadD inh: inhibitors of S. aureus NadD, primary screen, biochemical, colorimetric, uHTS; hit rate 0.78% among 360,000; inhibition, % at 20 µM; AID 602399, 2012; Nicotinate-nucleotide adenylyltransferase NadD (Staphylococcus aureus N315); purified NadD enzyme, colorimetric absorbance read-out; in the data active = inhibition above about 26%
XiGFP reactiv: activators of inactive X chromosome reactivation, primary screen, imaging, XiGFP fibroblasts, GFP high-content imaging, set 2; hit rate 0.055% among 360,000; AID 743238, 2013; activation, % at 7.58 µM; XiGFP mouse fibroblasts, % GFP-positive cells imaging, 3 d; cells co-treated with 5-aza-dC sensitizer; scaled so ellipticine positive control = 100%;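 active = mean normalized replicate activation at least 10% and every replicate at or above 10%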
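Schedule: 3 d treatment, 15 min room-temperature fixation; system: 68-5-11 XiGFP fibroblast line; buffer or medium: DMEM plus 5-aza-dC sensitizer; control set: ellipticine 6 µM positive control; compound: one concentration, pinned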
NadD inh conf: inhibitors of S. aureus NadD, confirmation, biochemical, colorimetric, single concentration; shares compounds with NadD inh; inhibition, % at 20 µM; hit rate 13% among 2,000; purified S. aureus NadD, colorimetric enzyme assay; in the data active = inhibition mostly above about 42%, no sharp cut-off; inactive = mostly below about 42%
Hits are given with their value; . = inactive; / = no result shown.

SMILES	ABHD5-PLIN5 inh	Rin1-Abl PPI inh	Rpn11 block	NadD inh	XiGFP reactiv	NadD inh conf
CC1=Nc2nc(N3CCCCC3)c(C#N)c3c4c(nc(c23)N1)N(c1ccc(C(C)C)cc1)C(=O)C4	.	.	.	63	.	.
C[C@@H]1CN([C@@H](C)CO)S(=O)(=O)c2ccc(-c3ccccc3)cc2O[C@@H]1CN(C)C(=O)C1CC1	/	/	/	/	.	/
O=c1oc2ccc3ccccc3c2cc1-c1nnc(-c2cccs2)o1	.	.	.	50	.	.
O=c1cc(/N=C/c2coc3c(ccc4ccccc43)c2=O)[nH]c(=S)[nH]1	.	.	.	65	.	.
Cc1cc(-c2csc(NC(=O)c3ccc(C#N)cc3)n2)c(C)n1Cc1ccco1	.	.	.	34	.	.
COc1ccccc1NC(=O)N1CC(=O)N2[C@H](CO)[C@@H](c3ccc(C#CCC(C)C)cc3)[C@H]2C1	/	/	/	/	.	/
C[C@@H]1CN([C@@H](C)CO)C(=O)c2cccc(NC(=O)CCCCCC(=O)Nc3ccccc3N)c2O[C@H]1CN(C)CC1CCCCC1	/	/	/	/	.	/
O=C(Nc1nccs1)[C@H]1[C@H](CO)[C@H]2Cn3c(cccc3=O)[C@@H]1N2C(=O)C1CCCCC1	/	/	/	/	.	/
CC(C)NC(=O)Nc1cccc2c1O[C@@H](CN(C)C(=O)NC(C)C)[C@H](C)CN(C)C2=O	/	/	/	/	.	/
O=C(N/N=C/c1cc([N+](=O)[O-])ccc1Cl)c1cc(-c2ccccc2)nc2ccccc12	.	.	.	36	.	.
CC(C)C[C@@H](CN)NC(=O)c1nc[nH]c1C(=O)N[C@@H](C)C(=O)CNC[C@H](CC(C)C)NC(=O)c1nc[nH]c1C(=O)N[C@@H](Cc1ccccc1)C(=O)O	.	.	.	32	.	.
COc1ccc(NC(=O)N(C)C[C@@H]2Oc3c(NC(=O)c4cc(C)nn4C)cccc3C(=O)N([C@@H](C)CO)C[C@H]2C)cc1	/	/	/	/	.	/
Cc1ccc(S(=O)(=O)N2CCCC(c3nc4c(nnn4Cc4ccc5c(c4)OCCO5)c(=O)[nH]3)C2)cc1 (stereo unspecified)	.	.	.	37	.	.
CCOC(=O)c1c(NC(=O)CSc2nnc(-c3c[nH]c4ccccc34)n2C)sc2c1CCCC2	.	.	.	33	.	.
CCOC(=O)c1c(NC(=O)CSc2nc3cc(Cl)ccc3c(=O)n2Cc2ccco2)sc(C(=O)N(C)C)c1C	.	.	.	39	.	.
CC1Cc2ccccc2N1Cc1cc(=O)n2ccsc2n1 (stereo unspecified)	.	.	.	28	/	.
COc1ccc(-c2cc(C(F)(F)F)nc(SCCC(=O)N3CCN(C)CC3)n2)cc1	.	.	.	.	.	/
CCOC(=O)C1=C(N)n2c(s/c(=C\c3ccco3)c2=O)=C(C(=O)OC(C)C)C1c1ccco1 (stereo unspecified)	.	.	.	32	/	.
C[C@H](CO)N1C[C@H](C)[C@H](CN(C)S(C)(=O)=O)OCCCC[C@H](C)Oc2ccc(NC(=O)Nc3ccc(F)cc3)cc2C1=O	/	/	/	/	.	/
C[C@H](CO)N1C[C@H](C)[C@@H](CN(C)C(=O)Nc2ccc(F)cc2)Oc2ccc(NC(=O)CCCCCC(=O)Nc3ccccc3N)cc2C1=O	/	/	/	/	.	/
O=C(Nc1c(-c2ccccc2)[nH][nH]c1=O)c1ccc2c(c1)OCO2	.	/	/	/	.	/
Cn1c(=O)n(Cc2ccccc2Cl)c(=O)c2c1[nH]c(=S)n2C	.	.	.	39	.	.

Bioassay records deposited in PubChem BioAssay by several laboratories.
